From ChEMBL document CHEMBL2169879, “Design and synthesis of inhibitors of Plasmodium falciparum N-myristoyltransferase, a promising target for antimalarial drug discovery” (J Med Chem, 2012)
pEC50, pIC50: −log10 of the molar value.

What was measured:
[1] = target: T1, Glycylpeptide N-tetradecanoyltransferase (Plasmodium falciparum (isolate 3D7), UniProt Q8ILW6); test: Inhibition of Plasmodium falciparum N-myristoyltransferase using [3H]-myristoyl-CoA and GLYVSRLFNRLFQKK(Biotin)-NH2 as substrate after 30 mins scintillation proximity assay
T1 sequence (Q8ILW6 whole entry): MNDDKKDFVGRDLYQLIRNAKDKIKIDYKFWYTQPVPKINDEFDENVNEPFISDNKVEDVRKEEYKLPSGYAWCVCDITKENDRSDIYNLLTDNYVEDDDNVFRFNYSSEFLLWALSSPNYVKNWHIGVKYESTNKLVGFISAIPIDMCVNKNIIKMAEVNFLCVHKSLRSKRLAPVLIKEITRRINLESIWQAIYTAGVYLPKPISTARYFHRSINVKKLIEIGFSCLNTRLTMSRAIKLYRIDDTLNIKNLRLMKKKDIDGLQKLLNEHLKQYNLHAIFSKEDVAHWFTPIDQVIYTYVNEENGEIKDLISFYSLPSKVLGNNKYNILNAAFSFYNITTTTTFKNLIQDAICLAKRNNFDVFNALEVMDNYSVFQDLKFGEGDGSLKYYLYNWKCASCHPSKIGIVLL

[2] = Inhibition of Plasmodium vivax wild type N-myristoyltransferase using [3H]-myristoyl-CoA and GLYVSRLFNRLFQKK(Biotin)-NH2 as substrate after 30 mins scintillation proximity assay
[3] = target: Glycylpeptide N-tetradecanoyltransferase (Plasmodium vivax (strain Salvador I), UniProt A5K1A2, Y211A); test: Inhibition of Plasmodium vivax […] N-myristoyltransferase Y211A mutant using [3H]-myristoyl-CoA and GLYVSRLFNRLFQKK(Biotin)-NH2 as substrate after 30 mins scintillation proximity assay
Summary of the method: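 Purified NMT per 100 µL well: PfNMT 9.4 ng, PvNMT 4.8 ng, PvNMT Y211A 19.2 ng. Each well also held 62.5 nM [3H]-myristoyl-CoA and 500 nM biotinylated peptide in pH 7.4 Tris buffer with 4% DMSO. Incubation ran 30 min at 37°C. Reactions were stopped with streptavidin beads at pH 4 and counted after overnight settling. Inhibitor ranged 500 µM–2 nM. IC50 came from nonlinear regression, in duplicate.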

Plasmodium falciparum = test: Antiplasmodial activity against trophozoite-stage of Plasmodium falciparum 3D7 after 48 hrs by FACS analysis; type: functional, organism-based; settings: 3D7, 48 h
Summary of the method: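 Synchronous late-trophozoite 3D7 cultures at 1% parasitemia and 2% hematocrit with 0.5% DMSO, exposed to inhibitor from 10 μM down to 0.31 μM for a 48 h cycle at 37 °C. Aliquots stained with diluted hydroethidine for 20 min at 37 °C, then parasitemia read by flow cytometry. Untreated parasites and uninfected RBCs served as controls. EC50 from nonlinear regression, triplicate wells.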

[4] = Selectivity index, ratio of IC50 for human N-myristoyltransferase to IC50 for Plasmodium falciparum N-myristoyltransferase
Summary of the method: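 Buffer was 30 mM Tris pH 7.4 with 4% DMSO; 30 min at 37 °C. Reaction stopped with streptavidin beads at pH 4. […] Ratio is IC50(HsNMT1)/IC50(PfNMT).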

[5] = target: T2, Glycylpeptide N-tetradecanoyltransferase 1 (Homo sapiens, UniProt P30419); test: Inhibition of human N-myristoyltransferase using [3H]-myristoyl-CoA and GLYVSRLFNRLFQKK(Biotin)-NH2 as substrate after 30 mins scintillation proximity assay
T2 sequence (P30419 whole entry): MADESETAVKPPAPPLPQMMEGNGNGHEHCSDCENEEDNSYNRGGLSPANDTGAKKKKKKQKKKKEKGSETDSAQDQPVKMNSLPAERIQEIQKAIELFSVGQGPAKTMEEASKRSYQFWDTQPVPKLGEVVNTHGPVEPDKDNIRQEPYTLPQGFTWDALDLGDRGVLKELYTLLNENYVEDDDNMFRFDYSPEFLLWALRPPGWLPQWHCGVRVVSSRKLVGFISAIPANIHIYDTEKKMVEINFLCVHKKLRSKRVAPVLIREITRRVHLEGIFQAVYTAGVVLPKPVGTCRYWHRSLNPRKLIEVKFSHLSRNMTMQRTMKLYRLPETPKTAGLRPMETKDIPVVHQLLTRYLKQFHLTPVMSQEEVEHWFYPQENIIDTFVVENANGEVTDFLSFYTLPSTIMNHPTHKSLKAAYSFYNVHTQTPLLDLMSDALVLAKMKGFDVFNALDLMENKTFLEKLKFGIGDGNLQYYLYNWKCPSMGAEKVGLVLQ

[6] = target: Glycylpeptide N-tetradecanoyltransferase 1 (Homo sapiens, UniProt P30419, Y296A); test: Inhibition of human N-myristoyltransferase Y296A mutant using [3H]-myristoyl-CoA and GLYVSRLFNRLFQKK(Biotin)-NH2 as substrate after 30 mins scintillation proximity assay
Sequence of Glycylpeptide N-tetradecanoyltransferase 1 (Homo sapiens, UniProt P30419, Y296A) (P30419 whole entry Y296A): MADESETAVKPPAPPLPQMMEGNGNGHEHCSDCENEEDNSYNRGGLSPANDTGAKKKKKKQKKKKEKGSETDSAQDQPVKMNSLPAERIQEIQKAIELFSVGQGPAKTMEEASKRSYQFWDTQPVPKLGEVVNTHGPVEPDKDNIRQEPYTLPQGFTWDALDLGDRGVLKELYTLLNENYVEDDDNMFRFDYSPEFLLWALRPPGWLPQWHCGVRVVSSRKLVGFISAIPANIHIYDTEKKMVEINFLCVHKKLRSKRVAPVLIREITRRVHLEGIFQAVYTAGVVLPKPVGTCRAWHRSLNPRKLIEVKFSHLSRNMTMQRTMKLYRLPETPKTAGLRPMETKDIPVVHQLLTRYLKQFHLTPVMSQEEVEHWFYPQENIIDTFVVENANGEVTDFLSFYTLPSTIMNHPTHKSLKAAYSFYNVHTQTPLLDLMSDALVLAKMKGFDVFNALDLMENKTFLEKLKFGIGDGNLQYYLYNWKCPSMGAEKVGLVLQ

Sequence of Glycylpeptide N-tetradecanoyltransferase (Plasmodium vivax (strain Salvador I), UniProt A5K1A2, Y211A) (A5K1A2 whole entry Y211A): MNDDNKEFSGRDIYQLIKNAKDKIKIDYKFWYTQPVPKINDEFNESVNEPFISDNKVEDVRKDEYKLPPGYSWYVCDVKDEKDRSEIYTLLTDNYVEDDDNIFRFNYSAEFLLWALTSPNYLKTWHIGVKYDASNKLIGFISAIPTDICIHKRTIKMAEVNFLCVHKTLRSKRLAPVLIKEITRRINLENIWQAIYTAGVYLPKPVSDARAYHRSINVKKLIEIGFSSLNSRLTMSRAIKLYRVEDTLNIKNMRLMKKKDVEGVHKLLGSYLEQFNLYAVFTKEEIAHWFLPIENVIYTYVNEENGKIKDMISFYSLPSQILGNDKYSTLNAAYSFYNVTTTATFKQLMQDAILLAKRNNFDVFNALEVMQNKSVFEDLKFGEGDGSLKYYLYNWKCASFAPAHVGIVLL

With `Cc1c(C(=O)NC(C)C)oc2cccc(OC3CCNCC3)c12` as the molecule, how does the pIC50 [1] read?
The pIC50 was under 3.70.

With `O=S(=O)(Cc1ccccc1)c1cc2c(OC3CCNCC3)cccc2o1` as the molecule, how does the pIC50 [1] read?
Its pIC50 is under 3.70.

With `Cc1c(C(=O)NC2CCCCC2)oc2cccc(OC3CCNCC3)c12` as the molecule, how does the pIC50 [1] read?
Its pIC50 is under 4.00.

With `Cc1c(CCc2ccccc2)oc2cccc(OC3CCNCC3)c12` as the molecule, how does the pIC50 [1] read?
Its pIC50 is 3.88.

With `Cc1c(/C=C\c2ccccc2)oc2cccc(OC3CCNCC3)c12` as the molecule, how does the pIC50 [1] read?
The pIC50 was 4.14.

With `Cc1c(C(=O)OCc2cccc3ccccc23)oc2cccc(OC3CCNCC3)c12` as the molecule, how does the pIC50 [1] read?
The pIC50 was 5.85.

With `Cc1c(-c2nc(Cc3ccccc3)no2)oc2cccc(OC3CCNCC3)c12` as the molecule, how does the pIC50 [2] read?
Its pIC50 is 5.21.

And the pIC50 [3]?
Its pIC50 is 4.78.

And the pEC50 (Plasmodium falciparum)?
The pEC50 was 5.68.

With `Cc1c(C(=O)/C=C/c2ccccc2)oc2cccc(OC3CCNCC3)c12` as the molecule, how does the pIC50 [1] read?
The pIC50 was 5.46.

What about the Ratio IC50 [4] of the same molecule?
Its Ratio IC50 is 14.

What about the pEC50 (Plasmodium falciparum) of the same molecule?
Its pEC50 is 5.60.

With `c1ccc(CSc2cc3c(OC4CCNCC4)cccc3o2)cc1` as the molecule, how does the pIC50 [1] read?
The pIC50 was 4.42.

With `CCOC(=O)c1oc2cccc(OC3CCNCC3)c2c1C` as the molecule, how does the pIC50 [5] read?
Its pIC50 is under 3.70.

What about the pIC50 [1] of the same molecule?
The pIC50 was 4.78.

And the pEC50 (Plasmodium falciparum)?
Its pEC50 is 4.82.

With `COc1cccc(COC(=O)c2oc3cccc(OC4CCNCC4)c3c2C)c1` as the molecule, how does the pIC50 [5] read?
The pIC50 was 4.35.

And the pIC50 [6]?
The pIC50 was 5.00.

What about the pIC50 [3] of the same molecule?
Its pIC50 is 5.57.

What does the source list for `Cc1c(COc2ccccc2)oc2cccc(OC3CCNCC3)c12`?
pIC50 [1]: 5.18; Ratio IC50 [4]: > 16

With `Cc1c(C(=O)OCCCc2ccccc2)oc2cccc(OC3CCNCC3)c12` as the molecule, how does the pIC50 [1] read?
The pIC50 was 4.44.

Which results are given for `CCCCc1c(C)nc2ccc(OC)cc2c1SCCC#N`?
pIC50 [2]: 4.49; pIC50 [3]: 3.82

What does the source list for `Cc1c(/C=C/c2ccccc2)oc2cccc(OC3CCNCC3)c12`?
pIC50 [1]: 4.58; Ratio IC50 [4]: > 10

Which results are given for `Cc1c(C(=O)c2ccccc2)oc2cccc(OC3CCNCC3)c12`?
pIC50 [1]: 4.66; Ratio IC50 [4]: > 5; pEC50 (Plasmodium falciparum): 5.28

With `Cc1c(C(=O)OCC2CCCCC2)oc2cccc(OC3CCNCC3)c12` as the molecule, how does the pIC50 [1] read?
Its pIC50 is 5.01.

With `Cc1c(-c2nc(-c3ccccc3)no2)oc2cccc(OC3CCNCC3)c12` as the molecule, how does the pIC50 [1] read?
The pIC50 was 4.75.

And the Ratio IC50 [4]?
Its Ratio IC50 is over 12.

With `Cc1c(C(=O)OCCc2ccccc2)oc2cccc(OC3CCNCC3)c12` as the molecule, how does the pIC50 [1] read?
The pIC50 was 5.39.

With `Cc1c(COCc2ccccc2)oc2cccc(OC3CCNCC3)c12` as the molecule, how does the pIC50 [1] read?
Its pIC50 is 5.15.

What about the Ratio IC50 [4] of the same molecule?
Its Ratio IC50 is 14.

And the pEC50 (Plasmodium falciparum)?
The pEC50 was 5.35.

For `Cc1c(C(=O)CCc2ccccc2)oc2cccc(OC3CCNCC3)c12`, which Ratio IC50 [4] is on record?
The Ratio IC50 was over 20.

What about the pEC50 (Plasmodium falciparum) of the same molecule?
Its pEC50 is 5.40.

What does the source list for `CCOC(=O)c1oc2cccc(OCCCNCc3cccnc3)c2c1C`?
pIC50 [5]: < 3.00; pIC50 [1]: 4.29

With `Cc1c(C(=O)Nc2ccccc2)oc2cccc(OC3CCNCC3)c12` as the molecule, how does the pIC50 [1] read?
The pIC50 was 4.54.

And the Ratio IC50 [4]?
Its Ratio IC50 is over 10.

And the pEC50 (Plasmodium falciparum)?
The pEC50 was 5.28.

For `Cc1c(C(=O)NCc2cccc3ccccc23)oc2cccc(OC3CCNCC3)c12`, which Ratio IC50 [4] is on record?
The Ratio IC50 was 28.

And the pEC50 (Plasmodium falciparum)?
The pEC50 was 5.62.

What does the source list for `Cc1c(C(=O)Oc2ccccc2)oc2cccc(OC3CCNCC3)c12`?
pIC50 [1]: 4.61; Ratio IC50 [4]: > 20; pEC50 (Plasmodium falciparum): 5.00

With `Cc1c(C(=O)NCc2ccccc2)oc2cccc(OC3CCNCC3)c12` as the molecule, how does the pIC50 [1] read?
Its pIC50 is 4.89.

Which results are given for `Cc1c(C(=O)OCc2ccccc2)oc2cccc(OC3CCNCC3)c12`?
pIC50 [5]: < 4.00; pIC50 [1]: 6.57; Ratio IC50 [4]: > 400; pEC50 (Plasmodium falciparum): 5.92
